# ChEMBL document CHEMBL2034936, “Discovery and extensive in vitro evaluations of NK-HDAC-1: a chiral histone deacetylase inhibitor as a promising lead” (J Med Chem, 2012)
# Activity calls are given as the source filed them. No cut-off for these calls is given here.
# Columns and labels:
# HepG2 = test: cells; assay type: functional; conditions: Homo sapiens, HepG2, 72 h
# MDA-MB-231 = test: cells; assay type: functional; conditions: Homo sapiens, MDA-MB-231, 72 h
# [1] = target: Histone deacetylase (Homo sapiens) (UniProt Q13547+O15379+Q9UBN7+Q92769+Q9UQL6+Q8WUI4+Q9BY41+Q96DB2+P56524+Q9UKV0+Q969S8); test: Inhibition of HDAC in human MDA-MB-231 cells assessed as stimulation of histone H3 acetylation at 5 uM incubated for 24 hrs by Western blot; assay type: cell-based
# Outline: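 MDA-MB-231 cells in 35-mm dishes, dosed 24 h at graded concentrations, then trypsinized and PBS-washed. Lysed in RIPA (50 mM Tris-HCl pH 7.5, protease and phosphatase inhibitors) for 30 min at 4 °C, then cleared at 12,000g. Lysate, 60 μg protein by BCA, run on SDS-PAGE and PVDF. Blotted with anti-acetyl-histone H3 and HRP anti-rabbit, read by ECL.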
# Histone deacetylase = test: Inhibition of HDAC in human HeLa cell nuclear extracts using Ac-Arg-Gly-Lys(Ac)-AMC substrate by fluorimetry; assay type: protein assay
# A549 = test: cells; assay type: functional; conditions: Homo sapiens, A549, 72 h
# K562 = test: cells; assay type: functional; conditions: Homo sapiens, K562, 72 h
# SW-620 = test: cells; assay type: functional; conditions: Homo sapiens, SW-620, 72 h
# COLO 205 [2] = test: cells; assay type: functional; conditions: Homo sapiens, COLO 205, 72 h
# OVCAR-3 = test: cells; assay type: functional; conditions: Homo sapiens, OVCAR-3, 72 h
# PC-3 = test: cells; assay type: functional; conditions: Homo sapiens, PC-3, 72 h
# CCRF-CEM = test: Growth inhibition of human CCRF-CEM cells after 72 hrs by MTS assay; assay type: functional
# MOLT-4 = test: Growth inhibition of human MOLT4 cells after 72 hrs by MTS assay; assay type: functional; conditions: MOLT-4, 72 h
# NCI-H322M = test: Growth inhibition of human NCI-H322M cells after 72 hrs by MTS assay; assay type: functional
# NCI-H460 = test: Growth inhibition of human NCI-H460 cells after 72 hrs by MTS assay; assay type: functional; conditions: NCI-H460, 72 h
# COLO 205 [3] = test: Growth inhibition of human COLO205 cells after 72 hrs by MTS assay; assay type: functional; conditions: COLO 205, 72 h
# HCT-116 = test: Growth inhibition of human HCT116 cells after 72 hrs by MTS assay; assay type: functional; conditions: HCT-116, 72 h
# HT-29 = test: Growth inhibition of human HT-29 cells after 72 hrs by MTS assay; assay type: functional; conditions: HT-29, 72 h
# OVCAR-5 = test: Growth inhibition of human OVCAR5 cells after 72 hrs by MTS assay; assay type: functional; conditions: OVCAR-5, 72 h
# SNB-75 = test: Growth inhibition of human SNB75 cells after 72 hrs by MTS assay; assay type: functional; conditions: SNB-75, 72 h
# UACC-62 = test: Growth inhibition of human UACC62 cells after 72 hrs by MTS assay; assay type: functional; conditions: UACC-62, 72 h
# [4] = Lipophilicity, log D of the compound in pH 7.4 PBS buffer; assay type: physicochemical
# [5] = Half life in mouse plasma; assay type: ADME, cell-free
# [6] = Half life in mouse liver microsomes; assay type: ADME, Microsome
# [7] = Solubility in neutral water; assay type: physicochemical
# Cytochrome P450 3A4 = Cytochrome P450 3A4 (Homo sapiens, UniProt P08684); test: Inhibition of human CYP3A4; assay type: ADME
# Sequence of Cytochrome P450 3A4 (P08684 whole entry): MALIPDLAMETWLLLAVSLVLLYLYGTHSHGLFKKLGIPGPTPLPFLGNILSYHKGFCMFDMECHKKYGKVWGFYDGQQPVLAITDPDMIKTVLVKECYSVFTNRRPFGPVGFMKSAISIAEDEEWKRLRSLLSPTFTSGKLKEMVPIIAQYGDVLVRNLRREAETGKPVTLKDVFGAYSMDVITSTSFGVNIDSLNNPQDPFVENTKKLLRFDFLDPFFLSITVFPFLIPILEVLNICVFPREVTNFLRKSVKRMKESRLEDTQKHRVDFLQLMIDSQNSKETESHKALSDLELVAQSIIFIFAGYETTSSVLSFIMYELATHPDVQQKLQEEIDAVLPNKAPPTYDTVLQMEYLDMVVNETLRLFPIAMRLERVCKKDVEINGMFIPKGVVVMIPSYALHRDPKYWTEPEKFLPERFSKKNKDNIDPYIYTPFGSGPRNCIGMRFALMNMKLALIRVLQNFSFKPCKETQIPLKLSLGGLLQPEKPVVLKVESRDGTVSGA
# [8] = Apparent permeability from basolateral to apical side in human Caco2 cells at 10 uM; assay type: ADME, cell-based; conditions: Caco-2
# Outline: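 Caco-2 monolayers, test compound at 10 μM. Apparent permeability measured in both directions, apical to basolateral and basolateral to apical. Efflux ratio = P_app B to A / P_app A to B. Run by a contract lab following published methods. Mean of three independent triplicate experiments.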
GI50 (HepG2),GI50 (MDA-MB-231),IC50 (Histone deacetylase),GI50 (A549),SMILES,also measured
1000 nM,170 nM,23 nM,400 nM,CC(C)C(c1nc2ccccc2o1)n1cc(/C=C/C(=O)NO)nn1 (racemic),histone H3 acetylation activity (active/not active) [1]: Active
2200 nM,280 nM,19 nM,660 nM,CC(C)CC(c1nc2ccccc2o1)n1cc(/C=C/C(=O)NO)nn1 (racemic),–
8800 nM,–,41 nM,2100 nM,O=C(/C=C/c1cn(Cc2nc3ccccc3s2)nn1)NO,GI50 (K562): 2600 nM; GI50 (SW-620): 1500 nM; GI50 (COLO 205 [2]): 1500 nM; GI50 (OVCAR-3): 3600 nM; GI50 (PC-3): 2900 nM; histone H3 acetylation activity (active/not active) [1]: inactive
1700 nM,190 nM,4 nM,520 nM,CCC(C)C(c1nc2ccccc2o1)n1cc(/C=C/C(=O)NO)nn1 (racemic),–
5900 nM,5500 nM,219 nM,4400 nM,O=C(/C=C/c1cn(C(Cc2ccccc2)c2nc3ccccc3o2)nn1)NO (racemic),–
–,–,–,–,O=C(CCCCCCC(=O)Nc1ccccc1)NO [VORINOSTAT],GI50 (CCRF-CEM): 800 nM; GI50 (MOLT-4): 400 nM; GI50 (NCI-H322M): 790 nM; GI50 (NCI-H460): 790 nM; GI50 (COLO 205 [3]): 790 nM; GI50 (HCT-116): 400 nM; GI50 (HT-29): 790 nM; GI50 (OVCAR-5): 790 nM; GI50 (SNB-75): 790 nM; GI50 (UACC-62): 400 nM; logD [4]: 1; half-life [5]: 3.3 h; half-life [6]: 1.37 h; solubility [7]: > 170 µg/mL; INH (Cytochrome P450 3A4): 24.8 µM; Papp B→A at 10 µM [8]: 1.7 ×10⁻⁶ cm/s
2900 nM,1200 nM,86 nM,2400 nM,CC(c1nc2ccccc2o1)n1cc(/C=C/C(=O)NO)nn1 (racemic),–
